According to paper PMC5084759 (British Journal of Haematology, 2016):

How the values were obtained:
[1] = ref Gupta et al, 2013; cited from earlier work
[2] = Haemodialysis clearance, pre- and post-dialyser plasma samples in ESRD patients; format: in vivo, human
[3] = Stability of ixazomib in dialysate fluid; format: physicochemical; details: dialysate fluid used in haemodialysis
[4] = test system: relapsed and/or refractory multiple myeloma; assay: Myeloma disease response; format: in vivo, human
Method in brief: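 Part B dosing was oral ixazomib 4, 3 or 2·3 mg on days 1, 8 and 15 of 28-d cycles. Some patients also received dexamethasone 40 mg (20 mg if >75 years) on days 1, 8, 15 and 22 at investigator discretion. Investigators assessed response by IMWG uniform criteria across all cycles, with one bone marrow assessment to document CR. DOR ran from first CR/VGPR/PR to first progression.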

[5] = test system: CYP1A2; details: supra-therapeutic concentrations; ref unpublished observations; cited from earlier work
[6] = Safety and tolerability: adverse events; format: in vivo, human; details: for On-study deaths: first dose to 30 d after last dose
Method in brief: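 The safety population was all patients given ≥1 dose: a single 3 mg dose in Part A, then optional Part B dosing at 4, 3 or 2·3 mg on days 1, 8 and 15 of 28-d cycles, with or without dexamethasone. AEs, including SAEs, were recorded throughout treatment up to 30 d after the last dose and graded by NCI CTCAE v4.03.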

[7] = Single-dose plasma pharmacokinetics of oral ixazomib; format: in vivo, human; details: for Total AUC0-last, geometric mean (% CV): single 3 mg oral dose
Method in brief: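 Groups were CrCl ≥90 or <30 ml/min (Cockcroft–Gault) or on haemodialysis. Each patient took a single oral 3 mg dose fasted with about 240 ml water. Plasma was sampled pre-dose to 336 h and assayed by LC-MS/MS (0·5–500 ng/ml). Cmax and AUC0-last came from non-compartmental analysis. Group ratios of geometric means (90% CI) came from ANOVA on log-transformed parameters, with normal function as reference.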

[8] = CrCl 30-89 ml/min; ref Gupta et al, 2015b; cited from earlier work
[9] = test system: CYP3A; details: supra-therapeutic concentrations; ref unpublished observations; cited from earlier work
[10] = severe RI/ESRD patients versus patients with normal renal function

SMILES: CC(C)C[C@H](NC(=O)CNC(=O)c1cc(Cl)ccc1Cl)B(O)O [ixazomib]
- PK interaction between ixazomib and dexamethasone [1]: no PK interaction
- Haemodialysis clearance as share of overall systemic clearance ([2]; ESRD patients requiring haemodialysis): less than 10%
- Ixazomib concentrations in pre- versus post-dialyser samples ([2]; ESRD patients, 4-h haemodialysis session about 24-28 h after dose): similar
- clearance ([2]; human, plasma, oral, 3 mg): < 2 mL/min
- Stability in dialysate [3]: instability
- Patients with a response ([4]; normal renal function or ESRD groups (3 and 4 response-evaluable)): no patients
- Patients with a PR ([4]; severe RI, 11 response-evaluable): five
- Contribution to in vitro metabolism of ixazomib [5]: primary contributors
- Any TEAE ([6]; ESRD (N = 7)): 6 (86) n (%)
- Any TEAE, Grade ≥3 ([6]; ESRD (N = 7)): 4 (57) n (%)
- Drug-related SAE ([6]; ESRD (N = 7)): 0 n (%)
- SAE ([6]; ESRD (N = 7)): 3 (43) n (%)
- Study drug-related TEAE ([6]; ESRD (N = 7)): 4 (57) n (%)
- Study drug-related TEAE, Grade ≥3 ([6]; ESRD (N = 7)): 1 (14) n (%)
- TEAE resulting in ixazomib discontinuation ([6]; ESRD (N = 7)): 0 n (%)
- TEAE resulting in ixazomib dose reduction ([6]; ESRD (N = 7)): 0 n (%)
- TEAE: Anaemia ([6]; ESRD (N = 7)): 2 (29) n (%)
- TEAE: Arthralgia ([6]; ESRD (N = 7)): 1 (14) n (%)
- TEAE: Constipation ([6]; ESRD (N = 7)): 1 (14) n (%)
- TEAE: Diarrhoea ([6]; ESRD (N = 7)): 1 (14) n (%)
- TEAE: Dizziness ([6]; ESRD (N = 7)): 1 (14) n (%)
- TEAE: Dyspnoea ([6]; ESRD (N = 7)): 1 (14) n (%)
- TEAE: Fatigue ([6]; ESRD (N = 7)): 1 (14) n (%)
- TEAE: Hypotension ([6]; ESRD (N = 7)): 1 (14) n (%)
- TEAE: Nausea ([6]; ESRD (N = 7)): 2 (29) n (%)
- TEAE: Peripheral oedema ([6]; ESRD (N = 7)): 0 n (%)
- TEAE: URT infection ([6]; ESRD (N = 7)): 1 (14) n (%)
- TEAE: Vomiting ([6]; ESRD (N = 7)): 2 (29) n (%)
- On-study deaths ([6]; ESRD (N = 7)): 1 (14) n (%)
- Dose reductions for ixazomib or dexamethasone ([6]; ESRD group): no dose reductions
- Incidence of AE anaemia ([6]; ESRD group): 29%
- Incidence of grade ≥3 AEs ([6]; ESRD group): 57%
- Incidence of serious AEs ([6]; ESRD group): 43%
- On-study deaths, number ([6]; ESRD group): 1
- Investigator-attributed drug-related anaemia ([6]; ESRD patients): 0%
- Incidence of TEAE anaemia ([6]; all 41 patients): 22%
- Incidence of TEAE diarrhoea ([6]; all 41 patients): 39%
- Incidence of TEAE fatigue ([6]; all 41 patients): 29%
- Incidence of TEAE nausea ([6]; all 41 patients): 34%
- Incidence of TEAE vomiting ([6]; all 41 patients): 32%
- Incidence of grade ≥3 TEAE anaemia ([6]; all 41 patients): 15%
- Incidence of grade ≥3 TEAE decreased platelet count ([6]; all 41 patients): 7%
- Incidence of grade ≥3 TEAE hypotension ([6]; all 41 patients): 7%
- Patients with a TEAE of any grade ([6]; all 41 patients): 95%
- Patients who developed peripheral neuropathy ([6]; all 41 patients (six patients)): 15%
- Incidence of study drug-related TEAE diarrhoea ([6]; all patients): 29%
- Incidence of study drug-related TEAE nausea ([6]; all patients): 29%
- On-study deaths, number ([6]; all patients): three
- Patients with at least 1 TEAE ([6]; four patients with solid tumours (three patients)): 75%
- Any TEAE ([6]; normal renal function (N = 20)): 19 (95) n (%)
- Any TEAE, Grade ≥3 ([6]; normal renal function (N = 20)): 9 (45) n (%)
- Drug-related SAE ([6]; normal renal function (N = 20)): 3 (15) n (%)
- SAE ([6]; normal renal function (N = 20)): 3 (15) n (%)
- Study drug-related TEAE ([6]; normal renal function (N = 20)): 16 (80) n (%)
- Study drug-related TEAE, Grade ≥3 ([6]; normal renal function (N = 20)): 7 (35) n (%)
- TEAE resulting in ixazomib discontinuation ([6]; normal renal function (N = 20)): 2 (10) n (%)
- TEAE resulting in ixazomib dose reduction ([6]; normal renal function (N = 20)): 4 (20) n (%)
- TEAE: Anaemia ([6]; normal renal function (N = 20)): 1 (5) n (%)
- TEAE: Arthralgia ([6]; normal renal function (N = 20)): 3 (15) n (%)
- TEAE: Constipation ([6]; normal renal function (N = 20)): 5 (25) n (%)
- TEAE: Diarrhoea ([6]; normal renal function (N = 20)): 9 (45) n (%)
- TEAE: Dizziness ([6]; normal renal function (N = 20)): 1 (5) n (%)
- TEAE: Dyspnoea ([6]; normal renal function (N = 20)): 2 (10) n (%)
- TEAE: Fatigue ([6]; normal renal function (N = 20)): 5 (25) n (%)
- TEAE: Hypotension ([6]; normal renal function (N = 20)): 1 (5) n (%)
- TEAE: Nausea ([6]; normal renal function (N = 20)): 7 (35) n (%)
- TEAE: Peripheral oedema ([6]; normal renal function (N = 20)): 2 (10) n (%)
- TEAE: URT infection ([6]; normal renal function (N = 20)): 5 (25) n (%)
- TEAE: Vomiting ([6]; normal renal function (N = 20)): 6 (30) n (%)
- On-study deaths ([6]; normal renal function (N = 20)): 0 n (%)
- AEs leading to ixazomib discontinuations ([6]; normal renal function group): 10%
- AEs leading to ixazomib dose reductions ([6]; normal renal function group): 20%
- Incidence of AE anaemia ([6]; normal renal function group): 5%
- Incidence of grade ≥3 AEs ([6]; normal renal function group): 45%
- Incidence of serious AEs ([6]; normal renal function group): 15%
- Investigator-attributed drug-related anaemia ([6]; normal renal function group): 5%
- Any TEAE ([6]; severe RI (N = 14)): 14 (100) n (%)
- Any TEAE, Grade ≥3 ([6]; severe RI (N = 14)): 11 (79) n (%)
- Drug-related SAE ([6]; severe RI (N = 14)): 2 (14) n (%)
- SAE ([6]; severe RI (N = 14)): 6 (43) n (%)
- Study drug-related TEAE ([6]; severe RI (N = 14)): 12 (86) n (%)
- Study drug-related TEAE, Grade ≥3 ([6]; severe RI (N = 14)): 7 (50) n (%)
- TEAE resulting in ixazomib discontinuation ([6]; severe RI (N = 14)): 4 (29) n (%)
- TEAE resulting in ixazomib dose reduction ([6]; severe RI (N = 14)): 4 (29) n (%)
- TEAE: Anaemia ([6]; severe RI (N = 14)): 6 (43) n (%)
- TEAE: Arthralgia ([6]; severe RI (N = 14)): 2 (14) n (%)
- TEAE: Constipation ([6]; severe RI (N = 14)): 3 (21) n (%)
- TEAE: Diarrhoea ([6]; severe RI (N = 14)): 6 (43) n (%)
- TEAE: Dizziness ([6]; severe RI (N = 14)): 4 (29) n (%)
- TEAE: Dyspnoea ([6]; severe RI (N = 14)): 3 (21) n (%)
- TEAE: Fatigue ([6]; severe RI (N = 14)): 6 (43) n (%)
- TEAE: Hypotension ([6]; severe RI (N = 14)): 3 (21) n (%)
- TEAE: Nausea ([6]; severe RI (N = 14)): 5 (36) n (%)
- TEAE: Peripheral oedema ([6]; severe RI (N = 14)): 4 (29) n (%)
- TEAE: URT infection ([6]; severe RI (N = 14)): 1 (7) n (%)
- TEAE: Vomiting ([6]; severe RI (N = 14)): 5 (36) n (%)
- On-study deaths ([6]; severe RI (N = 14)): 2 (14) n (%)
- AEs leading to ixazomib discontinuations ([6]; severe RI group): 29%
- AEs leading to ixazomib dose reductions ([6]; severe RI group): 29%
- Incidence of AE anaemia ([6]; severe RI group): 43%
- Incidence of grade ≥3 AEs ([6]; severe RI group): 79%
- Incidence of serious AEs ([6]; severe RI group): 43%
- Investigator-attributed drug-related anaemia ([6]; severe RI group): 29%
- On-study deaths, number ([6]; severe RI group): 2
- Any TEAE ([6]; total (N = 41)): 39 (95) n (%)
- Any TEAE, Grade ≥3 ([6]; total (N = 41)): 24 (59) n (%)
- Drug-related SAE ([6]; total (N = 41)): 5 (12) n (%)
- SAE ([6]; total (N = 41)): 12 (29) n (%)
- Study drug-related TEAE ([6]; total (N = 41)): 32 (78) n (%)
- Study drug-related TEAE, Grade ≥3 ([6]; total (N = 41)): 15 (37) n (%)
- TEAE resulting in ixazomib discontinuation ([6]; total (N = 41)): 6 (15) n (%)
- TEAE resulting in ixazomib dose reduction ([6]; total (N = 41)): 8 (20) n (%)
- TEAE: Anaemia ([6]; total (N = 41)): 9 (22) n (%)
- TEAE: Arthralgia ([6]; total (N = 41)): 6 (15) n (%)
- TEAE: Constipation ([6]; total (N = 41)): 9 (22) n (%)
- TEAE: Diarrhoea ([6]; total (N = 41)): 16 (39) n (%)
- TEAE: Dizziness ([6]; total (N = 41)): 6 (15) n (%)
- TEAE: Dyspnoea ([6]; total (N = 41)): 6 (15) n (%)
- TEAE: Fatigue ([6]; total (N = 41)): 12 (29) n (%)
- TEAE: Hypotension ([6]; total (N = 41)): 5 (12) n (%)
- TEAE: Nausea ([6]; total (N = 41)): 14 (34) n (%)
- TEAE: Peripheral oedema ([6]; total (N = 41)): 6 (15) n (%)
- TEAE: URT infection ([6]; total (N = 41)): 7 (17) n (%)
- TEAE: Vomiting ([6]; total (N = 41)): 13 (32) n (%)
- On-study deaths ([6]; total (N = 41)): 3 (7) n (%)
- Total systemic exposure, higher versus normal renal function [7, 10]: 39%
- Unbound systemic exposure, higher versus normal renal function [7, 10]: 38%
- Total AUC0-last, geometric mean (% CV) ([7]; ESRD (n = 6)): 783 (35) h·ng/ml
- Total AUC0-last, geometric mean (% CV) ([7]; normal renal function (n = 15)): 575 (38) ^c h·ng/ml
- Total AUC0-last, geometric mean (% CV) ([7]; severe RI (n = 10)): 813 (51) ^d h·ng/ml
- Ixazomib clearance in patients with mild or moderate RI [8]: not altered
- Contribution to in vitro metabolism of ixazomib [9]: primary contributors
